Test results from article PMC4066874 (Immunity, 2014).
Where two headings read alike, the source gives them in different places. One block for each molecule: values may come before it.

Tests used:
[1] = system: RORγt occupancy at genomic binding sites; experiment: ChIP-seq for RORγt in Th17 cells treated with compound; assay type: cell-based, mouse; settings: for RORγt sites with decreased (lower) ChIP signal: 2.5 μM TMP778, 10 μM TMP920, 96 h
Summary of the method: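 Naive CD4+CD62Lhigh CD25− T cells (MACS then FACS sorted) were activated on plate-bound anti-CD3 and anti-CD28 (2 μg/ml each) with IL-6 (20 ng/ml) and TGF-β1 (1 ng/ml), plus IL-23 (10 ng/ml) from 48 h. Test compound (2.5 or 10 μM) or DMSO was present for 96 h. ChIP used anti-RORγt (AFKJS-9), with isotype IgG and RORγt-deficient cells as controls. Sequencing was single-end 36 bp.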

[2] = system: IL-17 production in Th17 cell cultures; experiment: IL-17 production during Th17 cell differentiation in vitro; assay type: cell-based, mouse; settings: for effect on IL-17 production in Th17 cell cultures: Digoxin at 10 μM, TMP778 over a much broader dose range; for concentration at which the inhibitory effect on IL-17 production was lost: Th17 cell-polarizing conditions
[3] = system: primary naïve CD4+ T cells under Th17 cell-polarizing conditions; experiment: cell proliferation of naïve CD4+ T cells under Th17 cell-polarizing conditions; settings: not RORγt-dependent
[4] = system: experimental autoimmune encephalomyelitis (EAE)
GATA3 protein = GATA3 protein expression in Th17 cells; assay type: cell-based, mouse; settings: Th17 cells treated with compound
[5] = system: CCR6- memory human T cells; experiment: transcription in human CCR6- memory T cells; assay type: cell-based
[6] = system: primary naïve CD4+ T cells under Th17 cell-polarizing conditions
[7] = target: 22 other nuclear receptors; experiment: luciferase assays for 22 other nuclear receptors; assay type: cell-based; settings: read-out: IC50 in luciferase assays for 22 other nuclear receptors
RORα = target: T1, RORα (Homo sapiens, UniProt P35398); experiment: cell-based nuclear receptor reporter
T1 sequence (P35398 1-523): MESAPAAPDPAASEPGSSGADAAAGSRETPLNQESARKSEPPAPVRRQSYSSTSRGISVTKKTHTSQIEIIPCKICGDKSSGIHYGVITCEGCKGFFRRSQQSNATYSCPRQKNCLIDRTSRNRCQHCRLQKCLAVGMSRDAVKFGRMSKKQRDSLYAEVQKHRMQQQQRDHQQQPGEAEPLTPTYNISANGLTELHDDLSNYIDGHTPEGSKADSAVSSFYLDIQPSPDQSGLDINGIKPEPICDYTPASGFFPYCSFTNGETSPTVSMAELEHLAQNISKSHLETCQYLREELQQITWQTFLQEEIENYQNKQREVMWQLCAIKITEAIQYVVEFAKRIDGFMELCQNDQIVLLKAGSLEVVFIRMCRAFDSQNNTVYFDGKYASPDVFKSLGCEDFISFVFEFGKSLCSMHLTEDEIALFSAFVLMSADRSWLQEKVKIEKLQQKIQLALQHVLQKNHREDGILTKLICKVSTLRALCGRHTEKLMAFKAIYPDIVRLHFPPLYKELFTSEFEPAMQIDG

[8] = target: T2, RORγt ligand-binding domain (Homo sapiens, UniProt P51449); experiment: FRET assay, RORγt ligand-binding domain and cofactor peptide SRC1; assay type: biochemical; settings: read-out: IC50, inhibition of RORγt binding to the SRC1 peptide in the FRET assay
T2 sequence (P51449 263-518 limits assumed): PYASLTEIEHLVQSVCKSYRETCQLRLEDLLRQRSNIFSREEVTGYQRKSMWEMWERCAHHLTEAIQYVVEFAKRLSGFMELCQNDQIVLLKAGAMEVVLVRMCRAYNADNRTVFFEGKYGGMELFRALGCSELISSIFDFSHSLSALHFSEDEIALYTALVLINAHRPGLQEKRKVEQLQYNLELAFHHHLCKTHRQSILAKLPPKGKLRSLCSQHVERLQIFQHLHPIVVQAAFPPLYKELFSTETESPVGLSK

RORβ = target: T3, RORβ (Homo sapiens, UniProt Q92753); experiment: cell-based nuclear receptor reporter
T3 sequence (Q92753 1-470): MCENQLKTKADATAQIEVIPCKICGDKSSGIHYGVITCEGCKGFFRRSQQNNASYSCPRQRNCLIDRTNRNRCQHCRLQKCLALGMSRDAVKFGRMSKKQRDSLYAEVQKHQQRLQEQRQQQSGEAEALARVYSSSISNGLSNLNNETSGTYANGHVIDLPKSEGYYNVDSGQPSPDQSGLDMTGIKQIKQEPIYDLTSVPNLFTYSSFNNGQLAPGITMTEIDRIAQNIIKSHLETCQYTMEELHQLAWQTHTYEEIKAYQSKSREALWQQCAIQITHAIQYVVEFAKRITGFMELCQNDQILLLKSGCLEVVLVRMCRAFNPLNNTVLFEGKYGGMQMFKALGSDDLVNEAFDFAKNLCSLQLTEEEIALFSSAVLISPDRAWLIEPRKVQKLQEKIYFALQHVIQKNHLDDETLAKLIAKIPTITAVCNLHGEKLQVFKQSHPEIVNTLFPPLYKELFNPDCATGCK

RORγ = target: T4, RORγ (Homo sapiens, UniProt P51449); experiment: cell-based nuclear receptor reporter
T4 sequence (P51449 1-518): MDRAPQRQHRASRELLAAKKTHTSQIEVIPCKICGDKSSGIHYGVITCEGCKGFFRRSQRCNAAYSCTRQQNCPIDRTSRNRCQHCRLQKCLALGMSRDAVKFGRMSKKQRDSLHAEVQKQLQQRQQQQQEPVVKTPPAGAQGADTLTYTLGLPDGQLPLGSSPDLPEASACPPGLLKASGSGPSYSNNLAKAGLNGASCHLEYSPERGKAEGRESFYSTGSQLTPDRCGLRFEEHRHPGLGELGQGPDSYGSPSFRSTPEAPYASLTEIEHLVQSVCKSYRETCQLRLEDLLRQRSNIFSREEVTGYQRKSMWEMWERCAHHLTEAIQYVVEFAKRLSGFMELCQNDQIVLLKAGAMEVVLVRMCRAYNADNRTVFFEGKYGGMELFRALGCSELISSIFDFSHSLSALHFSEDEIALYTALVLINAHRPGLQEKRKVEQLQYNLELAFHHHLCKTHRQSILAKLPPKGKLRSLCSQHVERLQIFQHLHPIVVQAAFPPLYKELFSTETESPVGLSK

[9] = system: IL-17 production in CD4+ T cells; experiment: IL-17 production from differentiated Th17 cells; assay type: cell-based, mouse; settings: WT CD4+ T cells, MOG35-55 plus IL-23, 4 days
Summary of the method: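 Female C57BL/6 mice (8–12 wk) were immunized s.c. in the flanks with MOG35-55 (100 μg/mouse) in CFA containing M. tuberculosis H37Ra extract. Draining LN cells were restimulated with MOG35-55 and IL-23 plus test compound or DMSO for 4 days. They were then given a 4 h PMA/ionomycin/GolgiStop restimulation, fixed and permeabilized, and stained intracellularly for IL-17 and IFNγ in CD4+ cells. Values are mean ± SD.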

SMILES: C[C@H]1O[C@@H](O[C@H]2[C@@H](O)C[C@H](O[C@H]3[C@@H](O)C[C@H](O[C@H]4CC[C@@]5(C)[C@H](CC[C@@H]6[C@@H]5C[C@@H](O)[C@]5(C)[C@@H](C7=CC(=O)OC7)CC[C@]65O)C4)O[C@@H]3C)O[C@@H]2C)C[C@H](O)[C@@H]1O [Digoxin, reference compound]
effect on RORγt binding ([1]; 10 μM Digoxin, 96 h): intermediate | effect on IL-17 production in Th17 cell cultures [2]: specifically inhibited IL-17 production | concentration at which the inhibitory effect on IL-17 production was lost [2]: < 2.5 µM | concentration at which toxic effects on cell growth start [3]: > 10 µM | dose that caused mouse death ([4]; per injection, subcutaneous twice daily): > 100 µg

SMILES: CCS(=O)(=O)c1ccc(CC(=O)Nc2cc(Cl)c(-c3ccccc3OC(F)(F)F)c(Cl)c2)cc1 [GSK805]
inhibition of IL-17 production during Th17 cell differentiation ([2]; GSK805 at 0.5 μM, 4 days): comparable inhibition of IL-17 production as TMP778 at 2.5 μM | GATA3 protein expression (GATA3 protein): increased GATA3 protein expression | effect on severity of EAE ([4]; oral, 10 mg/kg daily from day 0): efficiently ameliorate the severity of EAE | Th17 cell responses in the CNS ([4]; oral, 30 mg/kg, day 14): strongly inhibits Th17 cell responses

SMILES: Cc1ccc([C@@H](NC(=O)Cc2ccc3oc([C@@H](O)c4c(C)noc4C)cc3c2)c2ccccc2)c(C)c1 [TMP778]
effect on transcription in population depleted for Th17 cells [5]: no differentially expressed genes with a fold cutoff over 1.5 | concentration at which toxic effects on cell growth start [6]: > 2.5 µM | IC50 [7]: > 10 µM | IC50 fold higher for RORα than in RORγ assays (RORα): roughly 100 fold | IC50 (RORα; read-out: IC50 for RORα, luciferase reporter): 1.24 µM | IC50 [8]: 0.005 µM | IC50 fold higher for RORβ than in RORγ assays (RORβ): roughly 100 fold | IC50 (RORβ; read-out: IC50 for RORβ, luciferase reporter): 1.39 µM | new RORγt binding sites ([1]; 2.5 μM TMP778): 179 | new RORγt binding sites as share of peaks observed with compound ([1]; 2.5 μM TMP778): 8.2 % of peaks | RORγt sites with decreased (lower) ChIP signal [1]: 55 % of sites | effect on IL-17 production in Th17 cell cultures [2]: efficiently decreased IL-17 production | IC50 (RORγ; read-out: IC50 for luciferase activity in RORγ assays): 0.017 µM | GATA3 protein expression (GATA3 protein): increased expression of GATA3 protein | percentage of IL-17+ T cells in the CNS ([4]; subcutaneous twice daily, day 21 after EAE induction): most strongly reduced the percentage of IL-17^+ T cells in the CNS | inhibition of IL-17 production from differentiated Th17 cells [9]: the most potent inhibition

IC50 [7]: > 10 µM | IC50 [8]: 0.03 µM | IC50 (RORγ; read-out: IC50 in RORγ assays): 1.1 µM
SMILES: Cc1ccc(C(NC(=O)Cc2ccc(OCc3c(C)noc3C)cc2)c2ccccc2)c(C)c1 (stereo not shown) [TMP920]
concentration at which toxic effects on cell growth start [6]: > 10 µM | RORγt sites with decreased (lower) ChIP signal [1]: 77 % of sites | concentration at which the inhibitory effect on IL-17 production was lost [2]: < 2.5 µM
